According to ChEMBL document CHEMBL4732197, “Identification of novel potent HIV-1 inhibitors by exploiting the tolerant regions of the NNRTIs binding pocket” (Eur J Med Chem, 2021):
In brackets after ≈: the same amount, converted by molar mass.

Tests used:
[1] = system: reverse transcriptase Y181C mutant (HIV-1); assay: Inhibition of reverse transcriptase Y181C mutant in HIV-1 infected in human MT4 cells assessed as reduction in virus-induced cytopathic effect incubated for 5 days by MTT assay; details: Human immunodeficiency virus 1, MT4, 120 h
[2] = target: Human immunodeficiency virus type 1 reverse transcriptase (Human immunodeficiency virus 1, UniProt Q72547); assay: Inhibition of HIV-1 reverse transcriptase assessed as inhibition of biotin-dUTP incorporation into wild type RT measured after 1 hr by ELISA
[3] = Cytotoxicity against human MT4 cells assessed as reduction in cell viability incubated for 5 days by MTT assay; format: cell-based; details: time 5 day
Outline: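 Mock-infected MT-4 cells at 6 × 10^5 cells/mL were given serial 5-fold compound dilutions in triplicate wells alongside the infected series. After 5 days viability was read by MTT at 540 and 690 nm, using the median of three wells.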

[4] = Selectivity index, ratio of CC50 for human MT4 cells to EC50 for antiviral activity against HIV IIIB; format: toxicity; details: read-out: Ratio CC50/EC50
Outline: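 SI is computed as CC50/EC50. […] Both used serial 5-fold dilutions in triplicate and were read by MTT after 5 days, taking the median absorbance of three wells.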

[5] = system: Human immunodeficiency virus 1; assay: Antiviral activity against HIV-1 3B infected in human MT4 cells assessed as reduction in virus-induced cytopathic effect incubated for 5 days by MTT assay; format: functional, organism-based; details: Human immunodeficiency virus 1, 3B, MT4, 120 h
Outline: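 MT-4 cells resuspended at 6 × 10^5 cells/mL were infected with HIV-1 stock at 100–300 CCID50. Compounds were tested in serial 5-fold dilutions in triplicate wells. Viability was read by MTT after 5 days at 540 and 690 nm, using the median of three wells.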

[6] = Inhibition of reverse transcriptase RES056 mutant in HIV-1 infected in human MT4 cells assessed as reduction in virus-induced cytopathic effect incubated for 5 days by MTT assay; format: cell-based; details: Human immunodeficiency virus 1, MT4, 120 h
Outline: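 MT-4 cells were spun down, resuspended at 6 × 10^5 cells/mL and infected with 100–300 CCID50 of mutant HIV-1 (RES056 = K103N + Y181C). Serial 5-fold compound dilutions were tested in triplicate wells alongside mock-infected wells. After 5 days, viability was read by MTT at 540 and 690 nm using the median of three wells.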

[7] = Solubility in water at pH 7 at 0.1 to 10 mg
[8] = physchem; details: water, pH 2
[9] = physchem; details: water, pH 7.4

| SMILES | EC50 [1] | IC50 [2] | CC50 at 120 h [3] | selectivity ratio [4] | EC50 [5] | EC50 [6] | solubility [7] | solubility [8] | solubility [9] |
| --- | --- | --- | --- | --- | --- | --- | --- | --- | --- |
| Cc1cc(/C=C/C#N)cc(C)c1Oc1nc(Nc2ccc(N3CCN(S(N)(=O)=O)CC3)cc2)nc2sccc12 | 1360 nM | 713 nM | > 223000 nM | > 7790 | 28 nM | 196000 nM | – | – | – |
| Cc1cc(/C=C/C#N)cc(C)c1Oc1nc(Nc2ccc(CN3CCN(S(C)(=O)=O)CC3)cc2)nc2sccc12 | 1270 nM | 103 nM | 131000 nM | 3560 | 36 nM | 18800 nM | – | – | – |
| Cc1cc(/C=C/C#N)cc(C)c1Oc1nc(Nc2ccc(CN3CCN(S(N)(=O)=O)CC3)cc2)nc2sccc12 | 45 nM | 299 nM | > 218000 nM | > 26900 | 8 nM | 1380 nM | 49.3 µg/mL (≈ 85.6 µM) | 64.9 µg/mL (≈ 113 µM) | 38.9 µg/mL (≈ 67.6 µM) |
| Cc1cc(/C=C/C#N)cc(C)c1Oc1nc(Nc2ccc(N3CCN(S(C)(=O)=O)CC3)cc2)nc2sccc12 | 42700 nM | 239 nM | > 222000 nM | > 1300 | 172 nM | 175000 nM | – | – | – |
| Cc1cc(/C=C/C#N)cc(C)c1Oc1nc(Nc2ccc(CN3CCNCC3)cc2)nc2ccsc12 | – | 707 nM | 3970 nM | 18 | 216 nM | – | – | – | – |
| O=C1Nc2ccc(Cl)cc2[C@@](C#CC2CC2)(C(F)(F)F)O1 [EFAVIRENZ] | 5 nM | – | > 6340 nM | – | 28 nM | 335 nM | – | – | – |
| Cc1cc(/C=C/C#N)cc(C)c1Oc1nc(Nc2ccc(CN3CCNCC3)cc2)nc2sccc12 | – | 151 nM | 4030 nM | 94 | 42 nM | – | – | – | – |
| Cc1cc(/C=C/C#N)cc(C)c1Oc1nc(Nc2ccc(N3CCCC(NS(N)(=O)=O)C3)cc2)nc2ccsc12 (stereo not given) | 3640 nM | 2410 nM | > 218000 nM | > 3630 | 59 nM | > 218000 nM | – | – | – |
| Cc1cc(/C=C/C#N)cc(C)c1Oc1nc(Nc2ccc(N3CCCC(NS(N)(=O)=O)C3)cc2)nc2sccc12 (stereo not given) | 7530 nM | 4790 nM | > 218000 nM | > 1730 | 126 nM | > 218000 nM | – | – | – |
| Cc1cc(/C=C/C#N)cc(C)c1Oc1nc(Nc2ccc(N3CCN(S(N)(=O)=O)CC3)cc2)nc2ccsc12 | 2250 nM | 214 nM | > 223000 nM | > 8310 | 27 nM | > 223000 nM | – | – | – |
| Cc1cc(/C=C/C#N)cc(C)c1Oc1nc(Nc2ccc(N3CCNCC3)cc2)nc2ccsc12 | – | 945 nM | 5730 nM | 15 | 387 nM | – | – | – | – |
| Cc1cc(/C=C/C#N)cc(C)c1Oc1nc(Nc2ccc(N3CCNCC3)cc2)nc2sccc12 | – | 849 nM | 4740 nM | 8 | 584 nM | – | – | – | – |
| Cc1cc(/C=C/C#N)cc(C)c1Oc1nc(Nc2ccc(CN3CCN(S(N)(=O)=O)CC3)cc2)nc2ccsc12 | 154 nM | 961 nM | 145000 nM | 19000 | 7 nM | 1910 nM | 49.7 µg/mL (≈ 86.3 µM) | 73.1 µg/mL (≈ 127 µM) | 39.5 µg/mL (≈ 68.6 µM) |
| Cc1cc(/C=C/C#N)cc(C)c1Oc1nc(Nc2ccc(N3CCCC(NS(C)(=O)=O)C3)cc2)nc2ccsc12 (stereo not given) | 43400 nM | 775 nM | > 217000 nM | > 434 | 450 nM | > 217000 nM | – | – | – |
| Cc1cc(/C=C/C#N)cc(C)c1Oc1nc(Nc2ccc(CN3CCN(S(C)(=O)=O)CC3)cc2)nc2ccsc12 | 5640 nM | 139 nM | 20700 nM | 53 | 391 nM | > 20700 nM | – | – | – |
| Cc1cc(/C=C/C#N)cc(C)c1Oc1nc(Nc2ccc(N3CCCC(NS(C)(=O)=O)C3)cc2)nc2sccc12 (stereo not given) | 14000 nM | 1020 nM | 112000 nM | 78 | 1430 nM | 16500 nM | – | – | – |
| Cc1cc(/C=C/C#N)cc(C)c1Oc1nc(Nc2ccc(N3CCCC(N)C3)cc2)nc2ccsc12 (stereo not given) | – | 1580 nM | 3820 nM | 5 | 815 nM | – | – | – | – |
| Cc1cc(/C=C/C#N)cc(C)c1Oc1nc(Nc2ccc(N3CCCC(N)C3)cc2)nc2sccc12 (stereo not given) | – | 956 nM | 4610 nM | 10 | 461 nM | – | – | – | – |
| Cc1ccnc2c1NC(=O)c1cccnc1N2C1CC1 [NEVIRAPINE] | 5050 nM | – | > 15000 nM | – | 150 nM | > 15000 nM | – | – | – |
| Cc1cc(/C=C/C#N)cc(C)c1Oc1nc(Nc2ccc(N3CCN(S(C)(=O)=O)CC3)cc2)nc2ccsc12 | 4530 nM | 211 nM | 11500 nM | 428 | 27 nM | > 11500 nM | – | – | – |
| Cc1cc(C#N)cc(C)c1Oc1nc(Nc2ccc(C#N)cc2)nc(N)c1Br [ETRAVIRINE] | 15 nM | – | > 4590 nM | – | – | 60 nM | < 1 µg/mL | – | < 1 µg/mL |
